# MrgX1 antag = antagonists of human MrgX1 receptor, primary screen, HEK293 cells, Fluo-4 calcium flux; 310,000 tested, 1.3% active; BAM8-22 antagonism; active compounds read low; Mas-related G-protein coupled receptor member X1 (Homo sapiens), Q96LB2; B-score at 10 µM; AID 588676, 2011;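 active = calcium-response B-score plate-corrected more than 3 library SD below zero, starting fluorescence within 5 deviations, no agonist response on first addition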;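 note: peak minus trough fluorescence over baseline after final BAM8-22 challenge near maximal dose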
# Target sequence (Q96LB2 whole entry, looked up): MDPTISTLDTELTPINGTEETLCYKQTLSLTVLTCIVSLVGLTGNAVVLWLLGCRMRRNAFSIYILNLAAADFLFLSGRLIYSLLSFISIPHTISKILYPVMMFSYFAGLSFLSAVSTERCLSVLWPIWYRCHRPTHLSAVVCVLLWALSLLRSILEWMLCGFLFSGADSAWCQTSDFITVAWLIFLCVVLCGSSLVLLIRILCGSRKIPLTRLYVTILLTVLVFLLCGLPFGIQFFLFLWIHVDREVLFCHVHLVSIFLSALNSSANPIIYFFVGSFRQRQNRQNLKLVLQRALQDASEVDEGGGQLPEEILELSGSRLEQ
# Lipid droplet = inhibitors of hepatocyte lipid droplet formation, primary screen, imaging, high-throughput imaging, BODIPY stain | AML12 mouse hepatocytes, oleate lipid droplets | inhibition, % at 6.5 µM | 240,000 tested, 0.4% active | AID 1656, 2009;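 active = lipid droplet intensity inhibited by at least 50%, with more than 500 cells counted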
#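 Test system: AML12 mouse liver cells; schedule: overnight exposure; technique: high-content imaging of BODIPY-stained droplets and DAPI nuclei; read-out: % inhibition of corrected integrated BODIPY droplet signal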
# RGS4 block = RGS4 inhibitors, primary screen, cell-based, HEK293 M3R inducible RGS4, calcium flux | 310,000 tested, 0.45% active | B-score at 10 µM | Fluo-4 calcium flux; active compounds read high; triggered by carbachol at its EC20 | Regulator of G-protein signaling 4 (Homo sapiens), P49798;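 active = B-score, a plate-corrected calcium signal, over three deviations above library mean, with baseline fluorescence within five deviations of library mean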;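 note: RGS4 expression induced by doxycycline in cells with stable M3 receptor; B-score is computed from the integrated fluorescence ratio over baseline after carbachol; higher B-score means a larger calcium signal and so more RGS4 inhibition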
# Target sequence (P49798 whole entry, looked up): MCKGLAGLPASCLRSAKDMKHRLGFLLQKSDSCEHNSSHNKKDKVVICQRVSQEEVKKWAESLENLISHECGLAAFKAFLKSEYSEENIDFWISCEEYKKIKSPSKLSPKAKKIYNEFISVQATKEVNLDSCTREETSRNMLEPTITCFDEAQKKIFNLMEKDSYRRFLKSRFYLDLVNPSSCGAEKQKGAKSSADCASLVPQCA
# MrgX1 PAM = positive allosteric modulators of MrgX1, primary screen, HEK293 cells, Fluo-4 calcium flux; 310,000 tested, 0.63% active; AID 588675, 2011; B-score at 10 µM; FDSS; active compounds read high;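 active = plate-corrected calcium response at least 3 library SD above typical, normal starting fluorescence, not activating the receptor alone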;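 note: compound read alongside a low EC10 to EC30 dose of BAM8-22 agonist; peak minus trough fluorescence over baseline measured at the second addition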
# MrgX1 ag = agonists of human MrgX1 receptor, primary screen, HEK293 cells, Fluo-4 calcium flux; 310,000 tested, 0.44% active; Fluo-4 calcium fluorescence, agonist mode; active compounds read high; Mas-related G-protein coupled receptor member X1 (Homo sapiens), Q96LB2; B-score at 10 µM;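 active = calcium response B-score plate-corrected fluorescence ratio at least 3 library SD, with starting fluorescence B-score inside 5 SD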
#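 Material: MrgX1-expressing HEK293 cells / Dosing: compound as first of three additions / Incubation: overnight seeding, then 1 h dark dye loading / Signal: Fluo-4 NW calcium fluorescence / Evaluation: B-scored fluorescence response ratio / Benchmarks: positive and negative control wells on each plate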
# RGS4 act = RGS4 potentiators or activators, primary screen, cell-based, HEK293 M3R inducible RGS4, calcium flux. B-score at 10 µM. carbachol calcium flux Fluo4; active compounds read low. AID 463111, 2010. 310,000 tested, 0.92% active;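 active = B-score of the integrated calcium signal more than 4 SD below the library mean, with starting fluorescence not abnormally high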;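 note: negative B-score means reduced calcium response which marks RGS4 activation or potentiation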
#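 test system = M3R-expressing HEK293 line, RGS4 induced by doxycycline | probe or stimulus = carbachol at ECmax as muscarinic agonist stimulus | timing = dye loading 30 min 37 °C, buffer rest 30 min RT | signal = calcium dye Fluo4 fluorescence | evaluation = B score from integrated fluorescence ratio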
# MrgX1 ant reconf = MrgX1 receptor antagonists, duplicate retest, confirmation, HEK293 cells, Fluo-4 calcium flux | shares compounds with MrgX1 antag | BAM8-22 calcium flux; active compounds read low | remaining BAM8-22 calcium response % of control (active compounds read low), % at 10 µM | 2,300 tested, 19% active | AID 602420, 2012;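 active = remaining agonist calcium response no higher than 100% minus 3 SD of agonist-only control wells, with starting fluorescence near control levels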;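 note: agonist BAM8-22 given at a near maximal EC90 to ECmax level; peak minus minimum fluorescence divided by baseline after agonist addition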
# HEK293 Ca flux = nonspecific calcium signal in parental HEK293, confirmation, counter-screen for MrgX1 antagonist project, parental HEK293 cells, Fluo-4 calcium flux. Fluo-4 calcium fluorescence, FDSS. shares compounds with MrgX1 antag. AID 624111, 2012. fluorescence ratio F(max-min)/F0 at 10 µM. 4,000 tested, 2% active;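 active = duplicate-averaged calcium fluorescence ratio at least three times the standard deviation of buffer wells, a nonspecific response in parental cells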
# HEK293 Ca counter = calcium response in parental HEK293 cells, primary screen, counter-screen for MrgX1 allosteric activator project, cell-based, Fluo-4 calcium flux, duplicate; Fluo-4 fluorescence ratio; active compounds read high; fluorescence ratio F(max-min)/F0 at 10 µM; 4,000 tested, 0.4% active; shares compounds with MrgX1 antag;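 active = calcium fluorescence ratio, averaged over duplicates, at least 3 SD of the buffer-well ratio, meaning a nonspecific response in receptor-free cells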;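 note: untransfected parental HEK293 lacking MrgX1 used as counterscreen for MrgX1 allosteric activators; fluorescence change taken during the second addition on a kinetic imager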
# HEK293 Ca cntr2 = calcium response in parental HEK293 cells, primary screen, counter-screen for MrgX1 agonist project, cell-based, Fluo-4 calcium flux, duplicate, agonist mode; 4,000 tested, 8.7% active; fluorescence ratio F(max-min)/F0 at 10 µM; Fluo-4 calcium fluorescence (FDSS); active compounds read high; shares compounds with MrgX1 antag;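 active = calcium fluorescence ratio at least three times the spread of buffer wells, meaning a non-specific response in parental cells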
# Hits are given with their value; – = inactive; · = no result given. Compounds with a hit are over-represented: about 3.8% of the library has one in this group of screens.
SMILES,MrgX1 antag,Lipid droplet,RGS4 block,MrgX1 PAM,MrgX1 ag,RGS4 act,MrgX1 ant reconf,HEK293 Ca flux,HEK293 Ca counter,HEK293 Ca cntr2
CSc1ccc(CN2CCC(n3nccc3NC(=O)C3CCOC3)CC2)cc1 (stereo not drawn),–,–,–,–,–,–,·,·,·,·
COc1ccc(CNC(=O)C2CCCN2S(=O)(=O)c2ccc(Cl)cc2)cc1 (stereo not drawn),-5.5,–,–,–,–,–,83.9%,–,–,–
COc1ccccc1-c1nnc(SCc2nc3ccccc3s2)n1C,-5.8,·,–,–,–,–,–,–,–,–
CCc1ccc(CN2C(=O)c3ccccc3C2C(=O)NC(C)CC)cc1 (stereo not drawn),–,–,–,–,–,–,·,·,·,·
COc1ccccc1NC(=O)N1CCC(NC(=O)C2CCCCC2)CC1,-8.22,–,–,–,–,–,–,–,–,–
CC(Oc1ccc(Br)cc1)C(=O)NCC(c1cccs1)N1CCOCC1 (stereo not drawn),–,·,–,–,–,–,·,·,·,·
COc1ccc(S(=O)(=O)N(C)CC(=O)NCc2cccnc2)cc1Cl,–,–,–,–,–,–,·,·,·,·
C=CCn1c(N)nc2ccccc21,-4.61,·,–,–,–,–,–,–,–,–
CNS(=O)(=O)c1cccc(C(=O)NCC(c2cccs2)N2CCOCC2)c1 (stereo not drawn),–,·,–,–,–,–,·,·,·,·
CCOC(=O)c1ccc(NC(=O)c2nc[nH]c2C(=O)N2CCC(C)CC2)cc1,–,–,–,–,–,–,·,·,·,·
COc1ccc(C(=O)C(c2ccccc2)N2CCOCC2)cc1 (stereo not drawn),–,·,–,–,–,–,·,·,·,·
COc1ccc(NC(=O)c2sc3nc(C)nc(N4CCN(c5ccccn5)CC4)c3c2C)cc1Cl,–,–,–,–,–,–,·,·,·,·
COc1cc(S(=O)(=O)N2CCOCC2)ccc1NC(=O)CN1c2cccc3cccc(c23)S1(=O)=O,-8.38,–,–,–,–,–,–,–,–,–
NC(=O)C1CCN(c2ncnc3c2c(-c2ccccc2)cn3-c2ccccc2)CC1,-5.2,·,–,–,–,–,–,–,–,–
CSCCC(C(=O)OCC(=O)c1ccc(C)c(C)c1)N1C(=O)c2cc(Cl)c(Cl)cc2C1=O (stereo not drawn),-5.2,–,–,–,–,–,–,–,–,–
COC(=O)[C@]1(CC(C)C)N[C@H](c2ccc(-c3ccc(Cl)c(Cl)c3)cc2)[C@@H]2C(=O)N(C)C(=O)[C@@H]21,–,·,–,–,–,–,·,·,·,·
CN1CCN(c2ccc(Cl)cc2NS(=O)(=O)c2ccccc2Cl)CC1,-5.3,·,–,–,–,–,81.4%,–,–,–
COc1nc2ccccc2nc1OC,–,–,–,–,–,–,·,·,·,·
CCc1cc(C(=O)Nc2ccc(S(=O)(=O)NC3=NCCCCC3)cc2)sc1C,–,·,–,–,–,–,·,·,·,·
CC1=CC(=C(C#N)C#N)c2ccccc2N1C,–,–,–,–,–,–,·,·,·,·
O=C(O)c1ccc(-n2c(=O)c3ccccc3c3ccccc3c2=O)cc1,-6.34,–,–,–,–,–,–,–,–,–
Cc1ccc(NC(=O)C2(c3cccs3)CCOCC2)cc1C,-4.8,–,–,–,–,–,–,–,–,–
COc1ccccc1CNC(=O)C(=O)NCC1CCCN1S(=O)(=O)c1cccs1 (stereo not drawn),-4.8,·,–,–,–,–,83%,–,–,–
O=C(NNS(=O)(=O)c1ccc2ccccc2c1)C1CCN(Cc2ccccc2)CC1,–,·,–,–,–,–,·,·,·,·
COC(=O)CSc1nc2c(c(-c3ccc(C)o3)c1C#N)CCCC2,-6.89,–,–,–,–,–,–,–,–,–
SMILES,MrgX1 antag,Lipid droplet,RGS4 block,MrgX1 PAM,MrgX1 ag,RGS4 act,MrgX1 ant reconf,HEK293 Ca flux,HEK293 Ca counter,HEK293 Ca cntr2
Cc1ccc2c(c1)CCCN2S(=O)(=O)c1cccc(C(=O)Nc2ccccc2C(=O)O)c1,-6.7,–,–,–,–,–,67%,–,–,–
COc1ccccc1C(=O)NC1CCCCCCC1,-10.5,–,–,–,–,–,–,–,–,–
COC(=O)c1ccccc1NC(=O)CNCCc1ccc(OC)c(OC)c1,–,–,–,–,–,–,·,·,·,·
CCN(CC)C(=O)N1CCC(NC(=O)c2ccccc2)CC1,-7.5,·,–,–,–,–,–,–,–,–
CCOC(=O)Cc1csc(SC(C)C(=O)NC2CCCCC2C)n1 (stereo not drawn),-5.3,·,–,–,–,–,85%,–,–,–
Clc1c(Cl)c(Cl)c2n[nH]nc2c1Cl,-6.97,–,–,–,–,–,–,–,–,–
COC(=O)c1ccccc1N(C)S(C)(=O)=O,–,–,–,–,–,–,·,·,·,·
CCOC(=O)N1CCN(C(=O)CCCn2c(=O)[nH]c3ccccc3c2=O)CC1,-7.44,·,–,–,–,–,–,–,–,–
COc1ccc(C(=O)C2CCCN(Cc3cccc4c3OCO4)C2)cc1OC (stereo not drawn),–,–,–,–,–,–,·,·,·,·
NC(=O)c1ccccc1NC(=O)CCN1C(=O)c2ccccc2C1=O,-6.9,·,–,–,–,–,85%,–,–,–
CC1c2[nH]c3ccccc3c2CCN1C(=O)Nc1ccccc1 (stereo not drawn),-7.5,–,–,–,–,–,–,–,–,–
OCCC1CN(C/C=C/c2ccco2)CCN1Cc1ccccc1 (stereo not drawn),-5.2,–,–,–,–,–,–,–,–,–
C=CCn1c(-c2ccc(N)cc2)nc2ccccc21,–,·,–,–,–,–,·,·,·,·
NC(=O)c1cc(C(=O)c2ccc(Cl)cc2)c[nH]1,–,–,–,–,–,–,·,·,·,·
CCOC(=O)CSc1nc2cc3c(cc2cc1C#N)OCO3,–,·,·,–,–,·,·,·,·,·

# Bioassay records deposited in PubChem BioAssay by several laboratories.
